Source: ChEMBL document CHEMBL4732167, “Structure based design, synthesis, and biological evaluation of imidazole derivatives targeting dihydropteroate synthase enzyme” (Bioorg Med Chem Lett, 2021)
Values after ≈ are worked out from the molar mass of the structure shown.

Tests used:
Staphylococcus aureus [1] = test: Antibacterial activity against Staphylococcus aureus MTCC 96 assessed as bacterial growth inhibition; type: functional
Pseudomonas aeruginosa = test: Antibacterial activity against Pseudomonas aeruginosa MTCC 1688 assessed as bacterial growth inhibition; type: functional
Escherichia coli = test: Antibacterial activity against Escherichia coli MTCC 443 assessed as bacterial growth inhibition; type: functional
Streptococcus pyogenes = test: Antibacterial activity against Streptococcus pyogenes MTCC 442 assessed as bacterial growth inhibition; type: functional
[2] = Antioxidant activity assessed as hydrogen peroxide radical scavenging activity at 100 ug/ml (reference value: 23.6 to 43.1 %); type: functional; conditions: dose 100.0 µg/ml
Method in brief: (§1)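 Hydrogen peroxide scavenging was measured across a compound series of 0, 25, 50, 75 and 100 µg/ml.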

[3] = Antioxidant activity assessed as DPPH radical scavenging activity at 25 ug/ml (reference value: 22 to 40.2 %); type: functional; conditions: dose 25.0 µg/ml
Method in brief: (§2)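 DPPH radical scavenging was measured at 0, 25, 50, 75 and 100 µg/ml of each compound. Ascorbic acid was the reference.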

Staphylococcus aureus [4] = test: Antibacterial activity against methicillin-resistant Staphylococcus aureus assessed as inhibition of bacterial growth; type: functional
Method in brief: (§3)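 Growth inhibition of the drug-resistant strain was read out as the minimum inhibitory concentration (MIC), reported in µg/mL. The same protocol was also run on an ESBL strain.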

Enterococcus = test: Antibacterial activity against vancomycin-resistant Enterococcus assessed as inhibition of bacterial growth; type: functional; method in brief: as §3
[5] = Antioxidant activity assessed as hydrogen peroxide radical scavenging activity at 50 ug/ml (reference value: 23.6 to 43.1 %); type: functional; conditions: dose 50.0 µg/ml; method in brief: as §1
[6] = Antioxidant activity assessed as nitric oxide radical scavenging activity at 75 ug/ml (reference value: 25.8 to 41.6 %); type: functional; conditions: dose 75.0 µg/ml
Method in brief: (§4)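 Nitric oxide radical scavenging was tested at 0, 25, 50, 75 and 100 µg/ml of compound.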

[7] = Antioxidant activity assessed as DPPH radical scavenging activity at 75 ug/ml (reference value: 22 to 40.2 %); type: functional; conditions: dose 75.0 µg/ml; method in brief: as §2
Aspergillus clavatus = test: Antifungal activity against Aspergillus clavatus MTCC 1323 assessed as fungal growth inhibition; type: functional
[8] = Antioxidant activity assessed as DPPH radical scavenging activity at 50 ug/ml (reference value: 22 to 40.2 %); type: functional; conditions: dose 50.0 µg/ml; method in brief: as §2
Bacteria = test: Antibacterial activity against ESBL-producing bacteria assessed as bacterial growth inhibition; type: functional
Method in brief: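 Values are minimum inhibitory concentrations (MIC) in µg/mL, determined at an outside microbiology laboratory.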

Candida albicans = test: Antifungal activity against Candida albicans MTCC 227 assessed as fungal growth inhibition; type: functional
Aspergillus niger = test: Antifungal activity against Aspergillus niger MTCC 282 assessed as fungal growth inhibition; type: functional
[9] = Antioxidant activity assessed as nitric oxide radical scavenging activity at 100 ug/ml (reference value: 25.8 to 41.6 %); type: functional; conditions: dose 100.0 µg/ml; method in brief: as §4
[10] = Antioxidant activity assessed as nitric oxide radical scavenging activity at 25 ug/ml (reference value: 25.8 to 41.6 %); type: functional; conditions: dose 25.0 µg/ml; method in brief: as §4
[11] = Antioxidant activity assessed as hydrogen peroxide radical scavenging activity at 25 ug/ml (reference value: 23.6 to 43.1 %); type: functional; conditions: dose 25.0 µg/ml; method in brief: as §1
[12] = Antioxidant activity assessed as nitric oxide radical scavenging activity at 50 ug/ml (reference value: 25.8 to 41.6 %); type: functional; conditions: dose 50.0 µg/ml; method in brief: as §4
[13] = Antioxidant activity assessed as hydrogen peroxide radical scavenging activity at 75 ug/ml (reference value: 23.6 to 43.1 %); type: functional; conditions: dose 75.0 µg/ml; method in brief: as §1
[14] = Antioxidant activity assessed as DPPH radical scavenging activity at 100 ug/ml (reference value: 22 to 40.2 %); type: functional; conditions: dose 100.0 µg/ml; method in brief: as §2
[15] = system: Mycobacterium tuberculosis; test: Antibacterial activity against Mycobacterium tuberculosis H37Rv assessed as bacterial growth inhibition; type: functional
Plasmodium falciparum = test: Antimalarial activity against Plasmodium falciparum assessed as parasite growth inhibition; type: functional, organism-based

Molecule	MIC (Staphylococcus aureus [1]) [µg/mL]	MIC (Pseudomonas aeruginosa) [µg/mL]	MIC (Escherichia coli) [µg/mL]	MIC (Streptococcus pyogenes) [µg/mL]	Activity [2] [%]	Activity [3] [%]	Activity [5] [%]	Activity [6] [%]	Activity [7] [%]	MFC (Aspergillus clavatus) [µg/mL]	Activity [8] [%]	MIC (Bacteria) [µg/mL]	MFC (Candida albicans) [µg/mL]	MFC (Aspergillus niger) [µg/mL]	Activity [9] [%]	Activity [10] [%]	Activity [11] [%]	Activity [12] [%]	Activity [13] [%]	IC50 (Plasmodium falciparum) [µg/mL]	also measured
O=C(N[C@H](CO)[C@H](O)c1ccc([N+](=O)[O-])cc1)C(Cl)Cl [CHLORAMPHENICOL]	50 (≈ 155 µM)	50 (≈ 155 µM)	50 (≈ 155 µM)	50 (≈ 155 µM)																	
COc1ccc(-n2c(SCC(=O)Nc3ccc(OCc4ccc(F)cc4)cc3)nc(C)c2C(C)=O)cc1	100 (≈ 192 µM)	25 (≈ 48.1 µM)	12.5 (≈ 24.1 µM)	100 (≈ 192 µM)	84.3	31.6	68.1	81.4	67.2	500 (≈ 962 µM)	54.2	25 (≈ 48.1 µM)	500 (≈ 962 µM)	500 (≈ 962 µM)	90.5	45.8	54	63.4	79.8	1.4 (≈ 2.69 µM)	MIC (Staphylococcus aureus [4]): 125 µg/mL (≈ 241 µM); MIC (Enterococcus): 100 µg/mL (≈ 192 µM); Activity [14]: 84.3%; MIC [15]: 50 µg/mL (≈ 96.2 µM)
NNC(=O)c1ccncc1 [ISONIAZID]																					MIC [15]: 0.2 µg/mL (≈ 1.46 µM)
CC(=O)c1c(C)nc(SCC(=O)Nc2ccc(OC(=O)c3ccc(Cl)cc3)cc2)n1-c1ccc(Cl)cc1	125 (≈ 225 µM)	100 (≈ 180 µM)	250 (≈ 451 µM)	100 (≈ 180 µM)	93.6	36.9	66.6	81.9	64.9	> 1000	49.3	1000 (≈ 1800 µM)	> 1000	> 1000	89.4	41.8	50.8	58.3	80	0.46 (≈ 0.83 µM)	Activity [14]: 84.5%
GENTAMICIN	0.25	1	0.05	0.5																	
CC(=O)c1c(C)nc(SCC(=O)Nc2ccc(OC(=O)c3ccc(Cl)cc3)cc2)n1-c1ccc(Br)cc1	250 (≈ 417 µM)	100 (≈ 167 µM)	125 (≈ 209 µM)	100 (≈ 167 µM)	86.1	45.2	54.2	82.3	65.2	500 (≈ 835 µM)	52.1	250 (≈ 417 µM)	1000 (≈ 1670 µM)	500 (≈ 835 µM)	90.8	38	38.7	62.4	68.9	1.04 (≈ 1.74 µM)	MIC (Staphylococcus aureus [4]): 500 µg/mL (≈ 835 µM); MIC (Enterococcus): 500 µg/mL (≈ 835 µM); Activity [14]: 83.1%; MIC [15]: 12.5 µg/mL (≈ 20.9 µM)
CC(=O)c1c(C)nc(SCC(=O)Nc2ccc(OCc3ccc(Cl)cc3)cc2)n1-c1ccccc1	250 (≈ 494 µM)	25 (≈ 49.4 µM)	100 (≈ 198 µM)	62.5 (≈ 124 µM)	79.6	52.1	59.4	76.9	76	500 (≈ 988 µM)	68.2	125 (≈ 247 µM)	> 1000	500 (≈ 988 µM)	88.4	49.5	42.6	61.4	67.3	1.45 (≈ 2.87 µM)	MIC (Staphylococcus aureus [4]): 100 µg/mL (≈ 198 µM); MIC (Enterococcus): 100 µg/mL (≈ 198 µM); Activity [14]: 84.7%; MIC [15]: 12.5 µg/mL (≈ 24.7 µM)
CC(=O)c1c(C)nc(SCC(=O)Nc2ccc(OC(=O)c3ccco3)cc2)n1-c1ccc(Br)cc1	100 (≈ 180 µM)	250 (≈ 451 µM)	100 (≈ 180 µM)	250 (≈ 451 µM)	86.5	43.2	68.7	75.8	64.8	500 (≈ 902 µM)	57.1	250 (≈ 451 µM)	1000 (≈ 1800 µM)	500 (≈ 902 µM)	86.7	49.3	51.7	65.3	79	1.18 (≈ 2.13 µM)	MIC (Staphylococcus aureus [4]): 100 µg/mL (≈ 180 µM); MIC (Enterococcus): 250 µg/mL (≈ 451 µM); Activity [14]: 88.7%; MIC [15]: 25 µg/mL (≈ 45.1 µM)
CC(=O)c1c(C)nc(SCC(=O)Nc2ccc(OC(=O)c3ccco3)cc2)n1-c1ccc(F)cc1	500 (≈ 1010 µM)	250 (≈ 507 µM)	100 (≈ 203 µM)	250 (≈ 507 µM)	85.1	34.6	64.8	79.6	66.7	500 (≈ 1010 µM)	48.2	125 (≈ 253 µM)	500 (≈ 1010 µM)	500 (≈ 1010 µM)	81.7	45.2	55.9	67.4	76.5	0.36 (≈ 0.729 µM)	MIC (Staphylococcus aureus [4]): 1000 µg/mL (≈ 2030 µM); MIC (Enterococcus): 500 µg/mL (≈ 1010 µM); Activity [14]: 82.1%; MIC [15]: 250 µg/mL (≈ 507 µM)
O=C(O)c1cn(C2CC2)c2cc(N3CCNCC3)c(F)cc2c1=O [CIPROFLOXACIN]	50 (≈ 151 µM)		25 (≈ 75.4 µM)	50 (≈ 151 µM)																	
COC1=CC(=O)C[C@@H](C)[C@]12Oc1c(Cl)c(OC)cc(OC)c1C2=O [GRISEOFULVIN]										100 (≈ 283 µM)			500 (≈ 1420 µM)	100 (≈ 283 µM)							
CC(=O)c1c(C)nc(SCC(=O)Nc2ccc(OCc3ccccc3)cc2)n1-c1ccc(F)cc1	500 (≈ 1020 µM)	125 (≈ 255 µM)	100 (≈ 204 µM)	250 (≈ 511 µM)	91.8	46.8	63.7	72.4	62.3	> 1000	56.2	125 (≈ 255 µM)	1000 (≈ 2040 µM)	> 1000	85.9	45.7	47.4	60.8	84	0.45 (≈ 0.919 µM)	MIC (Staphylococcus aureus [4]): 1000 µg/mL (≈ 2040 µM); MIC (Enterococcus): 250 µg/mL (≈ 511 µM); Activity [14]: 84.7%; MIC [15]: 62.5 µg/mL (≈ 128 µM)
COc1ccc(-n2c(SCC(=O)Nc3ccc(OC(=O)c4ccco4)cc3)nc(C)c2C(C)=O)cc1	250 (≈ 495 µM)	100 (≈ 198 µM)	125 (≈ 247 µM)	125 (≈ 247 µM)	90	32.5	69.9	78.9	66.2	> 1000	47.1	500 (≈ 989 µM)	250 (≈ 495 µM)	> 1000	84.5	37.7	59.3	59.3	81	0.78 (≈ 1.54 µM)	MIC (Staphylococcus aureus [4]): 500 µg/mL (≈ 989 µM); MIC (Enterococcus): 250 µg/mL (≈ 495 µM); Activity [14]: 85.2%; MIC [15]: 62.5 µg/mL (≈ 124 µM)
CCn1cc(C(=O)O)c(=O)c2cc(F)c(N3CCNCC3)cc21 [NORFLOXACIN]	10 (≈ 31.3 µM)	10 (≈ 31.3 µM)	10 (≈ 31.3 µM)	10 (≈ 31.3 µM)																	
CC1(C)S[C@@H]2[C@H](NC(=O)[C@H](N)c3ccccc3)C(=O)N2[C@H]1C(=O)O [AMPICILLIN]	250 (≈ 715 µM)	100 (≈ 286 µM)	100 (≈ 286 µM)	100 (≈ 286 µM)																	
NYSTATIN										100			100	100							
C=C[C@H]1CN2CC[C@H]1C[C@H]2[C@H](O)c1ccnc2ccc(OC)cc12 [QUININE]																				0.268 (≈ 0.826 µM)	
